# Measured values taken from article PMC6220780 (Clinical Pharmacology in Drug Development, 2018).
# pIC50: −log10 of the molar value. Like-named read-outs stand apart in the source and are kept apart here. Marks after values point to notes of the source that are not given here.
# Legend:
# [1] = test system: Japanese patients with type 2 diabetes mellitus; test: Plasma glucose; type: in vivo, human; conditions: for FPG change from baseline / FPG postdose: single 5-mg oral dose, mean ± SD; for changes in plasma glucose AUC0-4 from baseline: single 5-mg dose
# How it was run: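 Hospitalized patients received a single oral dose before breakfast on day 3. Plasma glucose was sampled predose and at 0.5, 1, 2, 4, 6, 8, 12 and 24 h and measured by autoanalyzer. AUC was calculated by the linear trapezoidal rule, with change from the day before dosing estimated per patient. Change in AUC0-4 was analyzed by 1-sample t test.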
# [2] = Urinary excretion of luseogliflozin and metabolites up to 72 hours; type: in vivo, human; conditions: single 5-mg dose of luseogliflozin
# How it was run: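 24-h urine was collected before dosing and over 0–24, 24–48 and 48–72 h after a single oral dose. Parent compound and metabolites were quantified by validated LC-MS/MS after solid-phase extraction with deuterated internal standards (parent LLOQ 0.1 ng/mL). Excretion rates were estimated from the urine concentrations.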
# SGLT2 = conditions: cited from earlier work
# [3] = test system: Japanese patients with type 2 diabetes mellitus; test: Safety: adverse events after a single 5-mg dose; type: in vivo, human
# How it was run: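 Adverse events were recorded by type and incidence from monitoring of clinical laboratory tests, body weight, vital signs and electrocardiograms. Monitoring covered a 6-day hospital stay with a single oral dose on day 3, plus a follow-up visit 3–5 days after discharge.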
# [4] = test system: Japanese patients with type 2 diabetes mellitus; test: 24-hour urinary glucose excretion; type: in vivo, human; conditions: single 5-mg oral dose, mean ± SD
# How it was run: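 Patients were hospitalized for 6 days and 5 nights on a stable diet, with no other antidiabetic drugs. A single oral dose of the test compound was given before breakfast on day 3. Glucose was measured by autoanalyzer in 24-h pooled urine collected before and after dosing.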
# [5] = type: in vivo, human
# How it was run: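 Samples were assayed by validated HPLC-MS/MS (solid-phase extraction, deuterated internal standard, negative-ion MRM; LLOQ 0.05 ng/mL). Parameters came from noncompartmental analysis. Group effects were assessed by ANOVA as geometric mean ratios to the normal-function group with 90% CIs.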
structure (smiles),measurement,setting,value
"CCOc1ccc(Cc2cc([C@@H]3S[C@H](CO)[C@@H](O)[C@H](O)[C@H]3O)c(OC)cc2C)cc1 [luseogliflozin, (1S)‐1,5‐anhydro‐1‐[5‐(4‐ethoxybenzyl)‐2‐methoxy‐4‐methylphenyl]‐1‐thio‐D‐glucitol]",FPG change from baseline,"[1]; G1, eGFR ≥90, n = 11",-27.4 ± 23.5 mg/dL
same,FPG postdose,"[1]; G1, eGFR ≥90, n = 11",139.7 ± 25.2 mg/dL
same,changes in plasma glucose AUC0-4 from baseline,"[1]; G1, P < .05",−135 mg⋅h/dL
same,FPG change from baseline,"[1]; G2, eGFR 60–89, n = 17",-15.1 ± 13.6 mg/dL
same,FPG postdose,"[1]; G2, eGFR 60–89, n = 17",136.4 ± 37.0 mg/dL
same,changes in plasma glucose AUC0-4 from baseline,"[1]; G2, P < .05",−104 mg⋅h/dL
same,FPG change from baseline,"[1]; G3a, eGFR 45–59, n = 9",−11.3 ± 13.5 ^b mg/dL
same,FPG postdose,"[1]; G3a, eGFR 45–59, n = 9",140.1 ± 26.6 ^b mg/dL
same,changes in plasma glucose AUC0-4 from baseline,"[1]; G3a, P < .05",−108 mg⋅h/dL
same,FPG change from baseline,"[1]; G3b, eGFR 30–44, n = 12",−4.8 ± 11.8 ^c mg/dL
same,FPG postdose,"[1]; G3b, eGFR 30–44, n = 12",135.7 ± 24.3 ^c mg/dL
same,changes in plasma glucose AUC0-4 from baseline,[1]; G3b,−30.2 mg⋅h/dL
same,FPG change from baseline,"[1]; G4, eGFR <30, n = 6",2.2 ± 7.9 mg/dL
same,FPG postdose,"[1]; G4, eGFR <30, n = 6",125.8 ± 21.1 mg/dL
same,changes in plasma glucose AUC0-4 from baseline,[1]; G4,−32.6 mg⋅h/dL
same,difference in plasma glucose AUC0-4 from G1 (90%CI),[1]; between G1 and G2,32.3 (−22.8–87.5)
same,difference in plasma glucose AUC0-4 from G1 (90%CI),[1]; between G1 and G3a,26.7 (−38.6 to 91.9)
same,difference in plasma glucose AUC0-4 from G1 (90%CI),[1]; between G1 and G3b,92.2 (21.9–163)
same,difference in plasma glucose AUC0-4 from G1 (90%CI),[1]; between G1 and G4,72.6 (−1.29 to 146)
same,excreted in urine up to 72 hours after administration,[2]; G1,4.68%
same,excreted in urine up to 72 hours after administration,[2]; G2,4.15%
same,excreted in urine up to 72 hours after administration,[2]; G3a,3.25%
same,excreted in urine up to 72 hours after administration,[2]; G3b,2.90%
same,excreted in urine up to 72 hours after administration,[2]; G4,2.15%
same,selectivity for SGLT2 over SGLT1,SGLT2; SGLT2 versus SGLT1,1770 fold
same,pIC50,SGLT2; read-out: half-maximal inhibitory concentration (IC50) for SGLT2,8.65
same,"AEs judged as moderate: increased blood glucose, patients",[3]; 57 patients,2
same,"AEs judged as moderate: syncope, patients",[3]; 57 patients,1
same,number of AEs in the total study population,"[3]; 57 patients, all of mild to moderate severity",12
same,Adverse event: Rash (Skin and subcutaneous tissue disorders),[3]; G1 (n = 11),1
same,All adverse events: number of patients,[3]; G1 (n = 11),1
same,Adverse event: Blood glucose increased (Investigations),[3]; G2 (n = 17),1
same,"Adverse event: Bundle branch block, right (Cardiac disorders)",[3]; G2 (n = 17),1
same,All adverse events: number of patients,[3]; G2 (n = 17),2
same,All adverse events: number of events,[3]; G3a (n = 10),2
same,All adverse events: number of patients,[3]; G3a (n = 10),2
same,Adverse event: Blood glucose increased (Investigations),[3]; G3b (n = 13),1
same,Adverse event: Dizziness (Nervous system disorders),[3]; G3b (n = 13),1
same,Adverse event: Syncope (Nervous system disorders),[3]; G3b (n = 13),1
same,All adverse events: number of patients,[3]; G3b (n = 13),3
same,All adverse events: number of patients,[3]; G4 (n = 6),0
same,deaths or serious AEs,[3]; any group,no deaths or serious AEs were observed
same,AEs judged to be related to luseogliflozin administration,[3]; both judged to be mild,rash in the G1 group and dizziness in the G3b group
same,changes in laboratory parameters or vital signs,"[3]; during the study, data not shown",no clinically relevant changes
same,number of patients with AEs in the total study population,[3]; of the 57 patients,8
same,UGE0-24 change from baseline,"[4]; G1, eGFR ≥90, n = 11",88.3 ± 36.9 g/day
same,UGE0-24 postdose,"[4]; G1, eGFR ≥90, n = 11",111 ± 36.0 g/day
same,UGE0-24 change from baseline,"[4]; G2, eGFR 60–89, n = 17",69.7 ± 19.1 g/day
same,UGE0-24 postdose,"[4]; G2, eGFR 60–89, n = 17",82.6 ± 23.8 g/day
same,UGE0-24 change from baseline,"[4]; G3a, eGFR 45–59, n = 9",57.3 ± 14.9 g/day
same,UGE0-24 postdose,"[4]; G3a, eGFR 45–59, n = 9",64.4 ± 24.4 ^b g/day
same,UGE0-24 change from baseline,"[4]; G3a, eGFR 45–59, n = 9, listed as Luseogliflozin",57.3 ± 14.9 ^b g/day
same,UGE0-24 change from baseline,"[4]; G3b, eGFR 30–44, n = 12",35.3 ± 10.8 g/day
same,UGE0-24 postdose,"[4]; G3b, eGFR 30–44, n = 12",39.4 ± 12.9 ^c g/day
same,UGE0-24 change from baseline,"[4]; G3b, eGFR 30–44, n = 12, listed as Luseogliflozin",35.3 ± 10.8 ^c g/day
same,UGE0-24 change from baseline,"[4]; G4, eGFR <30, n = 6",21.8 ± 7.10 g/day
same,UGE0-24 postdose,"[4]; G4, eGFR <30, n = 6",23.7 ± 8.83 g/day
same,ratio of the geometric mean (90%CI) of Cmax to the Cmax of G1,[5]; G2 versus G1,0.922 (0.756–1.13)
same,ratio of the geometric mean of AUCinf (90%CI) to that of G1,[5]; G2 versus G1,1.05 (0.900–1.21)
same,ratio of the geometric mean (90%CI) of Cmax to the Cmax of G1,[5]; G3a versus G1,0.939 (0.720–1.22)
same,ratio of the geometric mean of AUCinf (90%CI) to that of G1,[5]; G3a versus G1,1.05 (0.842–1.32)
same,ratio of the geometric mean (90%CI) of Cmax to the Cmax of G1,[5]; G3b versus G1,0.781 (0.607–1.01)
same,ratio of the geometric mean of AUCinf (90%CI) to that of G1,[5]; G3b versus G1,1.04 (0.879–1.23)
same,plasma concentration 72 hours after administration as fraction of the Cmax,"[5]; G4, single 5-mg dose of luseogliflozin",approximately one‐fiftieth
same,ratio of the geometric mean (90%CI) of Cmax to the Cmax of G1,[5]; G4 versus G1,0.724 (0.525–0.999)
same,ratio of the geometric mean of AUCinf (90%CI) to that of G1,[5]; G4 versus G1,1.21 (0.947–1.53)
same,concentration at 72 h,"[5]; human, plasma, oral, 5 mg",1.28 to 3.15 ng/mL
